A short description of assay [1]: S. cerevisiae growth inhibition in permissive medium (OD615), pilot counter-assay for S. cerevisiae lifespan shortening project, permissive growth control (AID 705;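 active = growth inhibition above 25% in both replicates, a cutoff set 3 SD above the mean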). Conditions: OD615, 24 h, at 10 µM, hits give high values. Summed up:
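System – S. cerevisiae with engineered DeaD lifespan system · Buffer or medium – SC raffinose/galactose permissive medium · Schedule – cells pre-grown 4 h, then 24 h compound exposure, 30 °C humidified · Technique – culture turbidity as optical density at 615 nm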

Assay [2] can be described thus: S. cerevisiae growth inhibition in restrictive medium, OD615, pilot screen, restrictive growth control, yeast lifespan reduction project (AID 706;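 active = growth inhibition above a set limit, 3 SD over mean compound inhibition, in both replicates, cut at about 43% in these data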;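 note: modified DeaD lifespan yeast strain shifted to restrictive glucose medium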). Conditions: OD615, 48 h, at 10 µM, hits give high values. Summed up: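 Material: engineered S. cerevisiae DeaD strain / Medium: glucose-based CSMM-D restrictive medium / Compound: single dose of 10 µM compound final, 0.25% DMSO / Timing: 4 h pre-incubation, 48 h exposure at 30 °C / Technique: OD615 absorbance reading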

Assay [3] can be described thus: doxorubicin toxicity protection in MRP-1 cells – H69AR cells, CellTiter-Glo, duplicate, MRP-1 activator project, pilot screen (AID 807;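 active = viability increase at or above a cutoff of the median across tested compounds plus 3 SD, cut at about 8.5% in these data, passing the limit was not always enough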;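 note: compound pretreatment 18-22 h then 72 h combined with doxorubicin; 0% = doxorubicin alone and 100% = vehicle without doxorubicin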). As to conditions: H69AR viability with doxorubicin, CellTiter-Glo luminescence; at 10 µM; hits give high values. For orientation: ATP-based viability assays read luminescence as a measure of living cells.
The nature of assay [4]: viability of HCT116 without oncogenic beta-catenin – human colon tumor cells, pilot screen (AID 823;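 active = cell viability at or below a set limit in both duplicate runs, the limit being the all-compound median minus 4 SD, cut at about 23% in these data, passing the limit was not always enough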;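 note: 0% = wells killed by 20 µM Hyamine and 100% = untreated DMSO cell wells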). As to conditions: HCT116 beta-catenin knockout viability, CellTiter-Glo, 60 h; at 10 µM; hits give low values.
Assay [5] can be described thus: viability of PTEN-null HCT116 cells – cell-based, HCT116 clonal line, CellTiter-Glo, pilot screen (AID 824;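 active = viability at or below 27.92% in each of two runs, the all-compound median minus 4 SD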;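 note: 0% = 20 µM Hyamine control and 100% = vehicle cell control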). Conditions: HCT116 PTEN-deleted viability, 60 h, at 10 µM, hits give low values.
A short description of assay [6]: RAM pathway blockade in budding yeast – dse1pr::URA3 reporter, 5-FOA selection, pilot screen (AID 869;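 active = inhibition over a set limit, the all-compound mean plus 3 SD, in both replicate runs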;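 note: 0% = DMSO wells with no growth and 100% = 10 µM 1-NA-PP1 with full growth; RAM network block rescues cells from 5-FOA so hits raise OD615 growth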). Conditions: S. cerevisiae dse1pr::URA3 5-FOA growth, OD615, 2 d; at 10 µM; hits give high values; strain carries analog-sensitive mutant Cbk1 kinase.
The nature of assay [7]: RAM signaling pathway blockade in yeast – S. cerevisiae, Pdr1DBD-CYC8 efflux-inhibited sensitized strain, primary screen (AID 1298).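 Note: 0% = DMSO untreated cells without growth and 100% = 10 µM 1-NA-PP1 full growth; higher means more yeast growth rescued from 5-FOA killing.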 Conditions: S. cerevisiae cbk1-as DSE1-URA3 strain, 5-FOA growth OD615, 2 d; at 50 µM; hits give high values.

Unmarked numbers belong to inactive results. Results filed as inconclusive are left out. Active and inactive are the calls of the source.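 Rule for the calls, unless noted: active = RAM network inhibition above 8.4% in each of two replicates, 3 SD over the compound average; inconclusive = above 8.4% inhibition in only one replicate; inactive = 8.4% inhibition or less in each replicate.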

The viability is a read-out of living cells in per cent, often relative to untreated cells. Broadly, the inhibition is the drop in the measured response relative to a control, in per cent.

For the compound `COCCNC(=O)C1CC(=O)N(c2ccc(F)c(Cl)c2)C1` (stereo not drawn), the growth inhibition in assay [1] is -2.14%; in assay [2], -4%. For the same compound, the viability increase in assay [3] was 0.07%. The viability was 105% in assay [4] and 95.7% in assay [5]. Besides, the inhibition in assay [6] was 0.835%. In addition, in assay [7], the RAM network inhibition was 1.14%.
In the case of `CCc1ccc(NC(=O)c2cnc3n(c2=O)CCS3)cc1`, the growth inhibition in assay [1] is -1.06%; in assay [2], 0.895%. Further, in assay [3], the viability increase was -2.9%. Besides, the viability in assay [4] was 95.2%; in assay [5], 85.9%. For the same compound, the inhibition in assay [6] is 2.82%. The RAM network inhibition in assay [7] was 0.15%.
As to `COC(=O)c1cc(NC2c3ccccc3C(=O)N2c2ccc(Cl)cn2)cc(C(=O)OC)c1` (stereo not drawn), the growth inhibition in assay [1] was -20.1%; in assay [2], -16.2%. The viability increase in assay [3] is 0.19%. Further, the viability is 71.2% in assay [4] and 64.4% in assay [5]. In assay [6], the inhibition was 1.5%. The RAM network inhibition in assay [7] is 4.41%.
For the compound `O=C(O)c1ccc(-n2cccc2)cc1O`, the values for the growth inhibition in assay [1] and in assay [2] were -2.21% and -13.1%, respectively. Moreover, the viability increase in assay [3] is -1.52%. Further, the viability was 96.8% in assay [4] and 101% in assay [5]. The inhibition in assay [6] is 0.285%. For the same compound, in assay [7], the RAM network inhibition was -0.83%.
`CCCCc1ccc(Nc2ncnc3nc[nH]c23)cc1`: the growth inhibition in assay [1] is -6.71%; in assay [2], 22.7%. In addition, in assay [3], the viability increase was 2.8%. For the same compound, the values for the viability in assay [4] and in assay [5] were 106% and 94%, respectively. Further, in assay [6], the inhibition was -0.1%. Moreover, the RAM network inhibition in assay [7] was 1.66%.
In the case of `COc1ccc(N2CCN(Cc3nc4c(c(=O)n(C)c(=O)n4C)n3Cc3cccc(C)c3)CC2)cc1`, the results for the growth inhibition in assay [1] and in assay [2] were -11.5% and -24.2%, respectively. For the same compound, in assay [3], the viability increase was -3.88%. The viability in assay [4] is 80.1%; in assay [5], 75.2%. Moreover, the inhibition in assay [6] was -0.7%. Also, the RAM network inhibition in assay [7] is 8.85%.
With `CCC1CCCCN1C(=O)CSc1nc(N)c(NC(=O)c2ccco2)c(=O)[nH]1` (stereo not drawn), the growth inhibition in assay [1] is 12.5%; in assay [2], 10.7%. In addition, the viability increase in assay [3] was -2.48%. Moreover, the viability in assay [4] is 106%; in assay [5], 99%. Also, the inhibition in assay [6] was 2.09%. In addition, the RAM network inhibition in assay [7] was 2.2%.
With `COc1ccc(-c2nc(CS(=O)CC(=O)N3CCc4ccccc4C3)c(C)o2)cc1` (stereo not drawn), the growth inhibition in assay [1] is 2.66%; in assay [2] it was 32.7%. Further, the viability increase in assay [3] was -2.66%. Further, the viability in assay [4] was 85.6%; in assay [5] it was 88.8%. Also, in assay [6], the inhibition was 1.13%. In assay [7], the RAM network inhibition was 3.48%.
`Cc1cccc(NC(=O)CSc2nnc(-c3ccccc3)n2N)c1`: the results for the growth inhibition in assay [1] and in assay [2] were -0.87% and 0.675%, respectively. In assay [3], the viability increase was -1.81%. Moreover, the viability in assay [4] was 100%; in assay [5], 98.9%. The inhibition in assay [6] is 1.93%. Besides, the RAM network inhibition in assay [7] was 4.31%.
Turning to `CN(C)S(=O)(=O)c1ccc(C(=O)Nc2nc(-c3cccs3)cs2)cc1`, the growth inhibition is -5.6% in assay [1] and -13.7% in assay [2]. Besides, the viability increase in assay [3] is -1.56%. In addition, the viability in assay [4] was 49.8%; in assay [5], 20% (active). Besides, the inhibition in assay [6] is 4.17%. The RAM network inhibition in assay [7] is 5.01%.
Consider `COc1ccccc1OCC(=O)Nc1ccc(S(=O)(=O)NC(C)=O)cc1`, for which the growth inhibition in assay [1] was -17%; in assay [2], -5.72%. Also, the viability increase in assay [3] was 1.56%. Besides, the viability is 89.2% in assay [4] and 103% in assay [5]. Also, the inhibition in assay [6] was 0.645%. Besides, the RAM network inhibition in assay [7] was 2.08%.
For `CC1CCN(C(=O)C(Cc2ccccc2)NS(=O)(=O)c2ccc3c(c2)oc(=O)n3C)CC1` (stereo not drawn), the growth inhibition in assay [1] is -12.5%; in assay [2], -17.6%. The viability increase in assay [3] was -1.4%. Besides, the viability in assay [4] was 104%; in assay [5], 94.1%. Further, the inhibition in assay [6] was 1.85%. For the same compound, the RAM network inhibition in assay [7] was 8.04%.
On to `COC(=O)C1=C(C)N2C(=O)CSC2=NC1c1ccc2c(c1)OCO2` (stereo not drawn), for which the growth inhibition in assay [1] is 5.86%; in assay [2] it was 53.2% (active). The viability increase in assay [3] is 0.55%. The viability in assay [4] is 93.3%; in assay [5], 98.8%. Besides, in assay [6], the inhibition is 0.03%. Besides, the RAM network inhibition in assay [7] is 0.78%.
As for `COc1ccccc1NC(=O)CSc1nnc(-c2ccccc2)o1`, the growth inhibition is -16% in assay [1] and -11% in assay [2]. Further, the viability increase in assay [3] is -0.16%. For the same compound, the viability in assay [4] was 77.6%; in assay [5], 71.1%. The inhibition in assay [6] was 2.4%. In addition, in assay [7], the RAM network inhibition was 1.53%.
`COc1ccc(C2C(C(=O)N3CCN(c4ccccc4)CC3)c3ccccc3C(=O)N2C)cc1` (stereo not drawn): the growth inhibition in assay [1] is -13.4%; in assay [2] it was -17.6%. Also, the viability increase in assay [3] is -4.08%. Also, the viability was 69.6% in assay [4] and 74.9% in assay [5]. For the same compound, the inhibition in assay [6] was 2.13%. Moreover, the RAM network inhibition in assay [7] was 2.38%.
On to `Cc1cc(C(=O)N2CCN(S(C)(=O)=O)CC2)cs1`, for which the growth inhibition in assay [1] was -7.07%; in assay [2] it was -12.8%. For the same compound, in assay [3], the viability increase is -1.25%. Moreover, the viability in assay [4] is 94.5%; in assay [5], 88.9%. Besides, in assay [6], the inhibition was 1.6%. Besides, the RAM network inhibition in assay [7] is -0.04%.
`Cn1c(=O)c2c(nc(SCc3cc4c(cc3Cl)OCO4)n2C)n(C)c1=O`: the growth inhibition in assay [1] was -5.9%; in assay [2] it was -0.11%. Besides, the viability increase in assay [3] is -0.21%. The viability in assay [4] was 99.6%; in assay [5] it was 100%. In addition, the inhibition in assay [6] was 1.15%. In addition, the RAM network inhibition in assay [7] is 5.36%.
`CCOC1OC2C(CO)OC(n3cnc4c(N)ncnc43)C2O1` (stereo not drawn): the growth inhibition was 6.12% in assay [1] and 10.6% in assay [2]. The viability increase in assay [3] was 0.13%. For the same compound, the results for the viability in assay [4] and in assay [5] were 95.1% and 96.6%, respectively. Moreover, the inhibition in assay [6] was 1.5%. The RAM network inhibition in assay [7] was 1.28%.
Turning to `CCN(CC)S(=O)(=O)c1ccc(-c2nnc3sc4cccc(C)c4n23)cc1`, the growth inhibition in assay [1] is -22.7%; in assay [2], -11.5%. The viability increase in assay [3] was -2.97%. In addition, the viability in assay [4] was 73.4%; in assay [5] it was 72.9%. Further, in assay [6], the inhibition was 2%. Moreover, in assay [7], the RAM network inhibition was 3.69%.
Consider `COC(=O)c1cc(NC2c3ccccc3C(=O)N2c2cccnc2)cc(C(=O)OC)c1` (stereo not drawn), for which the results for the growth inhibition in assay [1] and in assay [2] were -10.2% and 0.875%, respectively. For the same compound, in assay [3], the viability increase was -4.6%. Also, the figures for the viability in assay [4] and in assay [5] were 90.6% and 91.4%, respectively. In assay [6], the inhibition is 1.27%. In assay [7], the RAM network inhibition was 6.35%.
Regarding `Cn1c(NC(=O)c2ccc3c(c2)OCO3)cc(=O)n(C)c1=O`, the growth inhibition in assay [1] was -5.14%; in assay [2], -2.67%. For the same compound, the viability increase in assay [3] was 0.04%. Moreover, the viability in assay [4] is 98.5%; in assay [5] it was 92.3%. In addition, in assay [6], the inhibition is 1.05%. Moreover, the RAM network inhibition in assay [7] was -2.06%.
`O=C(c1cc(-c2cccc(O)c2)on1)N1CCCCC1`: the figures for the growth inhibition in assay [1] and in assay [2] were 0.145% and 10.4%, respectively. For the same compound, the viability increase in assay [3] is 0.08%. The viability was 101% in assay [4] and 103% in assay [5]. Further, the inhibition in assay [6] is -0.46%. Moreover, the RAM network inhibition in assay [7] is 4.74%.
With `CCOC(=O)C1CCN(C(=O)C2c3ccccc3C(=O)N(C)C2c2ccc(OC)cc2)CC1` (stereo not drawn), the growth inhibition in assay [1] was -7.75%; in assay [2] it was -16.1%. In addition, the viability increase in assay [3] is -4.5%. The viability in assay [4] was 76.3%; in assay [5], 85.8%. For the same compound, in assay [6], the inhibition was 2.1%. Further, the RAM network inhibition in assay [7] was 1.79%.
As for `COc1ccccc1CNC(=O)c1ccc(CNc2c(N3CCCC3)c(=O)c2=O)cc1`, the growth inhibition was 3.65% in assay [1] and -2.78% in assay [2]. Further, in assay [3], the viability increase is -2.46%. The results for the viability in assay [4] and in assay [5] were 98.8% and 94.8%, respectively. In assay [6], the inhibition was 0.46%. Moreover, the RAM network inhibition in assay [7] was 2.8%.

These data come from PubChem BioAssay.
